Series [1] is described as follows: Drug metabolism in microsomes (unknown origin) assessed as retention time treated with 10 uM triclocarban by LC-UV-MS method. Type of series: ADME, Microsome.
Series [2] can be described thus: Drug level in Swiss webster mouse urine treated with triclocarban at 5 mg/kg, po by LC-MS analysis. The class given is ADME, organism-based. Also noted: dose 5 mg/kg, route oral. The conditions noted are these: in vivo. In short, it runs like this:
(§1)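 TCC given by oral gavage as 1 mg/mL in 20/80 DMSO/PEG400, at 1 mg/kg (rats) or 5 mg/kg (mice). Animals in metabolic cages (mice two per cage, rats singly), blank urine taken 24 h before dosing. Urine collected 0-24 h and 24-48 h and analysed by online-LC-MS.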

Series [3] can be described thus: Drug level in Sprague-Dawley rat urine treated with triclocarban at 1 mg/kg, po by LC-MS analysis. Also on record: dose 1 mg/kg, route oral. The settings on record: in vivo. The class given is ADME, organism-based. In short, it runs like this:
as §1

The test system of series [4] is Liver microsome. In words: Drug metabolism in Sprague-Dawley rat liver microsomes assessed as retention time treated with 6-hydroxy-triclocarban by LC-UV-MS method in presence of UDPGA. The class given is ADME.
Series [5] in a line: Drug level in human kidney microsomes treated with triclocarban incubated for 5 mins prior to UDPGA addition measured after 30 mins by LC-UV-ESI-MS/MS analysis. The class given is ADME. The settings on record: 0.5 h. In short, it runs like this:
(§2)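 Microsomes or Sf-9 Supersomes (5 µg protein in 200 µL 100 mM potassium phosphate pH 7.4) pre-treated with alamethicin on ice 15 min; substrate 10 µM final (2% DMSO), MgCl2 and saccharolactone 10 mM each; 5 min preincubation at 37 °C, then UDPGA to start. Samples taken at 5, 10, 15, 30 min (or 2, 5, 10, 15 min) into ACN with internal standard; LC-UV-ESI-MS/MS.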

Series [6] deals with T1, UDP-glucuronosyltransferase 1A9 (Homo sapiens, UniProt O60656).
T1 sequence (O60656 whole entry): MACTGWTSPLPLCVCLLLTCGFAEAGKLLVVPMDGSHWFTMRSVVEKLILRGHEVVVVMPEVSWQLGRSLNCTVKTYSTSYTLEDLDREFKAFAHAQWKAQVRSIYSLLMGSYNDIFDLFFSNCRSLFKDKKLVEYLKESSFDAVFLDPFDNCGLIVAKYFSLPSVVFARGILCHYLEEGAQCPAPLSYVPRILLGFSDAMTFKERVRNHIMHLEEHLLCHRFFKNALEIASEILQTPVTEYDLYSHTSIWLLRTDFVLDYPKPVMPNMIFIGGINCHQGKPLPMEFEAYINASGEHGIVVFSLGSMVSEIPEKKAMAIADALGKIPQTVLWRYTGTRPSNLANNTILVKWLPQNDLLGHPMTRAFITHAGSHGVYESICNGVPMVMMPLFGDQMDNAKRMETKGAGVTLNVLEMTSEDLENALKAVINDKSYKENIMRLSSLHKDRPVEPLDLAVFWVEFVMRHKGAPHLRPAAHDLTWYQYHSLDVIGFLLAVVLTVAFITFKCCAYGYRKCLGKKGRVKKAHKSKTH
In words: Activity of human UGT1A9 expressed in baculovirus infected insect sf9 cells assessed as enzyme-mediated drug metabolism treated with triclocarban incubated for 5 mins prior to UDPGA addition measured after 30 mins by LC-ESI-MS analysis. The class given is ADME. The conditions noted are these: sf9, 0.5 h. In short, it runs like this: as §2

In series [7] the test system is Liver microsome. In words: Drug level in human liver microsomes treated with triclocarban incubated for 5 mins prior to UDPGA addition measured after 30 mins by LC-UV-ESI-MS/MS analysis. Type of series: ADME. The conditions noted are these: 0.5 h. In outline:
as §2
A general note: Microsomes from liver hold many membrane-bound enzymes, among them those of drug oxidation.

Series [8] can be described thus: Drug excretion in human urine assessed as retention time treated with triclocarban by LC-UV-MS method. Type of series: ADME.
Series [9] is described as follows: Drug level in cynomolgus monkey liver microsomes treated with triclocarban incubated for 5 mins prior to UDPGA addition measured after 30 mins by LC-UV-ESI-MS/MS analysis. Type of series: ADME, Macaca fascicularis. The conditions noted are these: 0.5 h. In outline:
as §2

Series [10] deals with Liver. In words: Drug level in B6C3F1 mouse liver microsomes treated with triclocarban incubated for 5 mins prior to UDPGA addition measured after 30 mins by LC-UV-ESI-MS/MS analysis. The conditions noted are these: 0.5 h. Type of series: ADME. In short, it runs like this: as §2

Structures are written as SMILES.

Regarding `O=C(Nc1ccc(Cl)c(Cl)c1)Nc1ccc(Cl)cc1OS(=O)(=O)O`, in series [1], the Retention_time was found to be 3.46 min.

`O=C(Nc1ccc(Cl)c(Cl)c1)Nc1ccc(Cl)cc1OC1O[C@H](C(=O)O)[C@@H](O)[C@H](O)[C@H]1O` (stereo not given in full): the Retention_time in series [1] turned out to be 2.5 min. Moreover, the Drug metabolism entry in series [2] and in [3] was “metabolite_detected” throughout.

`O=C(Nc1ccc(Cl)cc1)Nc1ccc(Cl)cc1`: the Retention_time in series [1] was 4.36 min.

With `O=C(Nc1ccc(Cl)cc1)Nc1cc(Cl)c(Cl)cc1OC1O[C@H](C(=O)O)[C@@H](O)[C@H](O)[C@H]1O` (stereo not given in full), in series [4], the Retention_time was 2.51 min. The Drug metabolism result in series [2] and in series [3] was “metabolite_detected” throughout.

As to `O=C(Nc1ccc(Cl)c(Cl)c1)Nc1ccc(Cl)c(OC2O[C@H](C(=O)O)[C@@H](O)[C@H](O)[C@H]2O)c1` (stereo not given in full), the Retention_time in series [4] is recorded as 2.26 min. The Drug metabolism entry in series [2] and in series [3] was “metabolite_detected” in each case.

Consider `O=C(O)[C@H]1OC(N(C(=O)Nc2ccc(Cl)cc2)c2ccc(Cl)c(Cl)c2)[C@H](O)[C@@H](O)[C@@H]1O` (stereo not given in full), for which the Drug metabolism result in [5], in series [6], in series [7], in series [2], in series [9] and in series [10] was “metabolite_detected” throughout. Moreover, the Retention_time in series [8] was 1.97 min.

With `O=C(O)[C@H]1OC(N(C(=O)Nc2ccc(Cl)c(Cl)c2)c2ccc(Cl)cc2)[C@H](O)[C@@H](O)[C@@H]1O` (stereo not given in full), the Drug metabolism result in series [5], in [6], in series [7], in series [2], in [9] and in [10] was “metabolite_detected” in each case. Further, the Retention_time in series [8] is recorded as 2.07 min.

The values above are taken from ChEMBL document CHEMBL3525967, “In vitro glucuronidation of the antibacterial triclocarban and its oxidative metabolites” (Drug Metab Dispos, 2012).
